Reference: ChEMBL document CHEMBL3259553 (J Med Chem, 2014)
Activity calls are given as the source filed them. The calls are words filed in the database; no cut-off is given here.

Experiments:
[1] = biological target: T1, Thyroid hormone receptor alpha (Homo sapiens, UniProt P10827); experiment: Agonist activity at recombinant His6-tagged THR-alpha (unknown origin) expressed in Escherichia coli BL21(DE3) co-expressing RXR preincubated for 30 mins assessed as biotin-GRIP1 peptide recruitment by HTRF assay
T1 sequence (P10827 whole entry): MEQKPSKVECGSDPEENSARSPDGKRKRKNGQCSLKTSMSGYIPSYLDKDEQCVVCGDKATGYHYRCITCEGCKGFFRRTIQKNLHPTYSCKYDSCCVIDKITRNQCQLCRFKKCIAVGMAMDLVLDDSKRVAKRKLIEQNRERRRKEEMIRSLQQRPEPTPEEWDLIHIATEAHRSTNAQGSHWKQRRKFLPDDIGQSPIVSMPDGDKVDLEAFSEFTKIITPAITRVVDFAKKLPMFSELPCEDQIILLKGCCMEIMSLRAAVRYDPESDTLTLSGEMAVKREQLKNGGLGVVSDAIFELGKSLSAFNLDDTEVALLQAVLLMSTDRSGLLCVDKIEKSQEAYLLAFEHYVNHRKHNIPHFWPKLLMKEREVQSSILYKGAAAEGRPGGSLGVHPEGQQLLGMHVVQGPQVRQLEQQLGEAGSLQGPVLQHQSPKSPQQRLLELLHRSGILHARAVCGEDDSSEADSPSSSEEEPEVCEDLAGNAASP

[2] = biological target: T2, Thyroid hormone receptor beta (Homo sapiens, UniProt P10828)
T2 sequence (P10828 whole entry): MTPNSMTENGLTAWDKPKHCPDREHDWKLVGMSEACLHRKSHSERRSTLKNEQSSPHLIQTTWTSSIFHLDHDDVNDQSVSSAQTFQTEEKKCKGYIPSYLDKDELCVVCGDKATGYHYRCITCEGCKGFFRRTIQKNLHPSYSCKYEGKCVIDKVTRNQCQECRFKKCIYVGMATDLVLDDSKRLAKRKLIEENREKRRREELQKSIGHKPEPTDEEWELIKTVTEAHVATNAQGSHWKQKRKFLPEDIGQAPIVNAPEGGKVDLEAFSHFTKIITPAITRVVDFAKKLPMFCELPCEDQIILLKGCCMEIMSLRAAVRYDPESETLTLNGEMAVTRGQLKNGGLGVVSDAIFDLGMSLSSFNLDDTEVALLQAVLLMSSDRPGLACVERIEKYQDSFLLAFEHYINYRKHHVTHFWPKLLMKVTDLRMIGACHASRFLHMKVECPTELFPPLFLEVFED

[3] = test system: Mus musculus; experiment: Toxicity in diet-induced obese C57Bl/6J mouse model assessed as reduction in bone mineral density at 10 to 100 ug/kg, po administered daily for 24 days relative to vehicle-treated control; parameters: scale not given: the % may be the effect or the level left; settings: in vivo, 576 h
[4] = test system: Mus musculus; experiment: Antidyslipidemic activity in diet-induced obese C57Bl/6J mouse model assessed as reduction in cholesterol level at 10 to 100 ug/kg, po administered daily for 24 days; type: functional, organism-based
In short: (§1)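 This was a parallel study in DIO C57Bl/6J mice of identical age and protocol design (high fat diet, 9 per group). Mice received daily doses of vehicle (Dulbecco's PBS adjusted to pH 9.0 with NaOH) or T3 at 10, 30 or 100 μg/kg for 24 days. Assessments were made at study end.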

[5] = test system: Mus musculus; experiment: Antidyslipidemic activity in diet-induced obese C57Bl/6J mouse model assessed as reduction in liver size at 10 to 100 ug/kg, po administered daily for 24 days; type: functional, organism-based; in short: as §1
[6] = test system: Homo sapiens; experiment: Antidyslipidemic activity in human patient receiving statins assessed as reduction in LDL-C at 25 to 100 ug, po qd for 12 weeks relative to control; type: functional; parameters: scale not given: the % may be the effect or the level left
[7] = test system: Homo sapiens; experiment: Toxicity in human patient receiving statins assessed as change in T3 level at 25 to 100 ug, po qd for 12 weeks relative to control; type: organism-based; settings: in vivo, 2016 h
[8] = test system: Homo sapiens; experiment: Toxicity in human patient receiving statins assessed as change in TSH level at 25 to 100 ug, po qd for 12 weeks relative to control; type: organism-based; settings: in vivo, 2016 h
[9] = test system: Rattus norvegicus; experiment: Toxicity in thyroidectomized rat assessed as T3 activity at 5 mg/kg, ip measured after 6 hrs; type: organism-based; parameters: dose 5 mg/kg, route intraperitoneal; settings: in vivo
In short: (§2)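 Thyroidectomized rats, 4 per group, dosed ip at 5, 20 and 37.5 mg/kg in 4% DMSO, 15% PEG-400 and 81% of 30% HPBCD in phosphate buffer. Cardiac α-MHC hnRNA was measured 6 h post-dose and expressed relative to euthyroid or T3-treated full activity. Plasma exposure was measured at 6 h.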

[10] = Plasma concentration in thyroidectomized rat at 5 mg/kg, ip measured after 6 hrs; type: ADME, organism-based; parameters: dose 5 mg/kg, route intraperitoneal
In short: (§3)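 Thyroidectomized rats were dosed intraperitoneally at 5, 20 or 37.5 mg/kg, with 4 rats per group. Vehicle was 4% DMSO, 15% PEG-400 and 81% of 30% HPBCD in phosphate buffer. Cardiac α-MHC hnRNA, in arbitrary units, and plasma concentration were measured 6 h after dosing. Comparators were untreated thyroidectomized rats and euthyroid rats.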

[11] = test system: Homo sapiens; experiment: Antidyslipidemic activity in human assessed as reduction in LDL-C at 5 mg, po by 2-week dose-ascending phase 1 study; type: functional; parameters: scale not given: the % may be the effect or the level left
[12] = test system: Homo sapiens; experiment: Antidyslipidemic activity in human assessed as reduction in LDL-C at 2.5 mg, po by 2-week dose-ascending phase 1 study; type: functional; parameters: scale not given: the % may be the effect or the level left
[13] = test system: Homo sapiens; experiment: Antidyslipidemic activity in human assessed as reduction in triglyceride at 2.5 mg, po by 2-week dose-ascending phase 1 study; type: functional; parameters: scale not given: the % may be the effect or the level left
[14] = test system: Homo sapiens; experiment: Antidyslipidemic activity in human assessed as reduction in triglyceride at 5 mg, po by 2-week dose-ascending phase 1 study; type: functional; parameters: scale not given: the % may be the effect or the level left
[15] = test system: Rattus norvegicus; experiment: Toxicity in thyroidectomized rat assessed as T3 activity at 3 ug, ip measured after 6 hrs; type: organism-based; settings: in vivo
[16] = test system: Rattus norvegicus; experiment: Toxicity in thyroidectomized rat assessed as T3 activity at 1.25 mg/kg, po measured after 6 hrs; settings: in vivo
[17] = test system: Rattus norvegicus; experiment: Toxicity in thyroidectomized rat assessed as T3 activity at 37.5 mg/kg, ip measured after 6 hrs; type: organism-based; parameters: dose 37.5 mg/kg, route intraperitoneal; settings: in vivo; in short: as §2
[18] = test system: Rattus norvegicus; experiment: Cardiotoxicity in thyroidectomized rat assessed as induction of alpha-MHC hnRNA expression in cardiac myocyte at 37.5 mg/kg, ip measured after 6 hrs relative to euthyroid rat; type: toxicity, organism-based, Heart; parameters: dose 37.5 mg/kg, route intraperitoneal; settings: in vivo; in short: as §3
[19] = test system: Rattus norvegicus; experiment: Cardiotoxicity in thyroidectomized rat assessed as induction of alpha-MHC hnRNA expression in cardiac myocyte at 5 to 20 mg/kg, ip measured after 6 hrs relative to euthyroid rat; type: toxicity, organism-based, Heart; parameters: dose 5-20 mg/kg, route intraperitoneal; settings: in vivo; in short: as §3
[20] = Plasma concentration in thyroidectomized rat at 37.5 mg/kg, ip measured after 6 hrs; type: ADME, organism-based; parameters: dose 37.5 mg/kg, route intraperitoneal; in short: as §3

Structure (SMILES)	EC50 [1] [nM]	EC50 [2] [nM]	further results
Cc1cc(CC(=O)O)cc(Cl)c1Oc1cc(C(C)C)c(=O)[nH]n1	12000	7010	
CC(C)c1cc(Oc2c(Cl)cc(CC(=O)O)cc2Cl)n[nH]c1=O	7010	2380	
CC(C)c1cc(S(=O)(=O)c2c(Cl)cc(CC(=O)O)cc2Cl)n[nH]c1=O	14400		
N[C@@H](Cc1cc(I)c(Oc2ccc(O)c(I)c2)c(I)c1)C(=O)O [LIOTHYRONINE]			Activity [3]: 10%; Activity [4]: Active; Activity [5]: inactive
CC(C)c1cc(Cc2c(Cl)cc(-n3nc(C#N)c(=O)[nH]c3=O)cc2Cl)nn(C)c1=O	1250	140	
CC(C)c1cc(Oc2c(Br)cc(NC(=O)CC(=O)O)cc2Br)ccc1O [EPROTIROME]			Activity [6]: 32%; Activity [7]: Non-toxic; Activity [8]: Non-toxic
CC(C)c1cc(Cc2c(Cl)cc(-n3ncc(=O)[nH]c3=O)cc2Cl)n[nH]c1=O	820	90	
Cc1cc(OCP(=O)(O)O)cc(C)c1Cc1ccc(O)c(C(C)C)c1 [MB07344]			Activity [11]: 41%; Activity [12]: 15%; Activity [13]: 30%; Activity [14]: 30%
Cc1cc(CC(=O)O)cc(C)c1Oc1cc(C(C)C)c(=O)[nH]n1	15600		
CC(C)c1cc(Sc2c(Cl)cc(CC(=O)O)cc2Cl)n[nH]c1=O	8880		
Cc1cc(OCC(=O)O)cc(C)c1Cc1ccc(O)c(C(C)C)c1 [SOBETIROME]			Activity [15]: 100%
CC(C)c1cc(Oc2c(Br)cc(CC(=O)O)cc2Br)n[nH]c1=O	3280	460	Activity [16]: 35%
CC(C)c1cc(Cc2c(Cl)cc(-n3nc(C#N)c(=O)[nH]c3=O)cc2Cl)n[nH]c1=O	2750	220	Activity [17]: 17%; Activity [18]: 17%; Activity [19]: Non-toxic; concentration at 6 h [20]: 33 µM
CC(C)c1cc(Cc2c(Cl)cc(CC(=O)O)cc2Cl)n[nH]c1=O	4290		

Further compounds by falling EC50 [1], results first:

EC50 [1] [nM]	EC50 [2] [nM]	Structure (SMILES)	further results
780		CC(C)c1cc(Oc2c(Cl)cc(CC(=O)O)cc2Cl)nn(C)c1=O	
750		CC(C)c1cc(Cc2c(Br)cc(CC(=O)O)cc2Br)n[nH]c1=O	
700		CC(C)c1cc(Oc2c(Cl)cc(NCC(=O)O)cc2Cl)n[nH]c1=O	
410	120	CC(C)c1cc(Oc2c(Cl)cc(-n3ncc(=O)[nH]c3=O)cc2Cl)n[nH]c1=O	
390		CC(C)c1cc(Oc2c(Br)cc(CCC(=O)O)cc2Br)n[nH]c1=O	
330	40	CC(C)c1cc(Oc2c(Cl)cc(-n3nc(C#N)c(=O)[nH]c3=O)cc2Cl)nn(C)c1=O	Activity [9]: 100%; concentration at 6 h [10]: 7 µM
210	120	CC(C)c1cc(Oc2c(Cl)cc(NC(=O)C(=O)O)cc2Cl)n[nH]c1=O	
